Measurements taken from ChEMBL document CHEMBL4680176, “Identification of DOT1L inhibitors by structure-based virtual screening adapted from a nucleoside-focused library” (Eur J Med Chem, 2020).
The source made the active and inactive calls. No cut-off for these calls is given here.

Tested on: Bone marrow cell
Assay: Induction of cell differentiation in mouse bone marrow cells transformed with MLL-AF9 assessed as change in morphology at 3 uM incubated for 6 days by Wright-Giemsa staining based inverted microscopy
Format: functional
Conditions: time 6.0 day
How it was run: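 Cells taken on day 6 of the proliferation culture (MLL-AF9 murine line, IMDM + 15% FBS + IL-3, re-dosed at each split, 0.3% DMSO). Cytospun onto slides, Wright-Giemsa stained, and imaged under bright field on an inverted microscope to assess morphology.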

With `CC(C)N(CCCNC(=O)Nc1ccc(C(C)(C)C)cc1)C[C@H]1O[C@@H](n2ccc3c(N)ncnc32)[C@H](O)[C@@H]1O` the Activity was “Active”.
